In ChEMBL document CHEMBL4138044, “Withaferin A induces cell death and differentiation in multiple myeloma cancer stem cells” (Medchemcomm, 2017) one finds IC50 data, which are given here for two compounds.

Experiment [1] in a line: Antiproliferative activity against human […] cells after 72 hrs by XTT assay. It counts as functional, cell-based. In short, it runs like this: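 RPMI 8226 cells in RPMI 1640 with 10% FBS, plated at 15 000 cells/well and treated immediately with 0–10 μM WFA for 72 h. XTT added for 4 h. Growth as absorbance relative to vehicle control ×100. IC50 fitted from at least five concentrations; mean of three independent experiments ± SEM.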
In general terms: Tetrazolium assays rely on reduction of a dye to a coloured formazan, in cell work by metabolically active cells.

Experiment [2] concerns Multiple myeloma cancer stem cell. The experiment can be described thus: Antiproliferative activity against human multiple myeloma cancer stem cells after 72 hrs by MTT assay. It counts as functional, cell-based. In short, it runs like this: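 MM-CSCs plated at 5000 cells/well and allowed to adhere 24 h, then exposed to 0–10 μM WFA for 72 h. MTT added for 2 h. Growth taken as absorbance relative to vehicle-control wells ×100. IC50 fitted from at least five concentrations; mean of three independent experiments ± SEM.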

For the compound `C[C@@H]1C[C@H]2[C@@H]3CCC4=CC(=O)C=C[C@]4(C)[C@@]3(F)[C@@H](O)C[C@]2(C)[C@@]1(O)C(=O)CO` [DEXAMETHASONE], the concentration for half-maximal inhibition (IC50) (usually the concentration needed to halve the response being measured) in experiment [1] was 7.8 nM; in experiment [2] it was > 100000 nM.
Consider `CC(C)C[C@H](NC(=O)[C@H](Cc1ccccc1)NC(=O)c1cnccn1)B(O)O` [BORTEZOMIB], for which the IC50 in experiment [1] is 3.6 nM; in experiment [2], 8.4 nM.
